In publication PMC8485890 (Hepatology Communications, 2021):

How the values were obtained:
[1] = system: APAP-induced liver injury; conditions: reducing agent; cited from earlier work
[2] = system: extracellular DNA and MIG30 staining in the liver; assay: Enzymatic removal of DNA and MIG30 staining from the injured liver; assay type: in vivo, mouse; conditions: APAP-treated mice, MIG30-TAMRA 20 µg; hyaluronidase 1,000 U or heparinase III 100 µg i.v.; up to 10 minutes
In short: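 Fasted mice received APAP (dissolved in warm saline) by oral gavage. They then received i.v. Sytox green and 20 µg TAMRA-labelled peptide. Next they were given i.v. hyaluronidase (1,000 U) or heparinase III (100 µg); DNase 1 (1,000 U) was given similarly. Mean fluorescence intensity of DNA and peptide in liver was followed by confocal intravital microscopy for up to 10 minutes.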

bacterial DNA = bacterial DNA present in skin injury; cited from earlier work
[3] = cited from earlier work
C57BL/6J mice = assay: Survival of mice after APAP overdose; assay type: in vivo, mouse (C57BL/6J); conditions: APAP 600 mg/kg oral gavage, within 24 hours
In short: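 Fasted C57BL/6J mice were dosed by oral gavage with APAP dissolved in warm saline, at several doses including 600 mg/kg, and survival was tracked (n ≥ 9 per group). In the 24-h treatment arm, peptide was given intravenously at 100 µg/dose, 6, 12 and 18 h after APAP.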

[4] = system: liver of APAP-treated mice; assay: Serum ALT; assay type: in vivo, mouse; conditions: APAP 600 mg/kg oral gavage; 6 to 36 hours after overdose
In short: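 Fasted mice received APAP 600 mg/kg, dissolved in warm saline, by oral gavage. Hepatocyte necrosis was followed over time by serum ALT, and liver sections were examined by H&E histopathology. Groups had at least five mice, and each experiment was done at least twice. Data are mean ± SEM, analysed by t test or one-way ANOVA.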

liver = assay: Histopathology of liver sections; assay type: in vivo, mouse; conditions: APAP 600 mg/kg, H&E-stained liver sections, up to 24 hours
In short: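 APAP (600 mg/kg) was given in warm saline by oral gavage to fasted mice. Livers were taken at times up to 24 h. Necrotic areas were scored on sections stained with hematoxylin and eosin. Groups had at least five mice, and experiments were repeated at least twice. Data are mean ± SEM.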

[5] = system: pro-inflammatory mediators in liver and serum; assay: Cytokine/chemokine ELISA in liver lysates and serum of APAP-treated mice; assay type: in vivo, mouse; conditions: APAP 600 mg/kg, as early as 6 hours
In short: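 Fasted mice received APAP (600 mg/kg) dissolved in warm saline by oral gavage; controls received vehicle. TNF-α, CXCL1, CXCL2 and CXCL6 were measured by ELISA in liver lysates and serum over a time course after overdose. Groups had at least five mice, and experiments were run at least twice. Data are mean ± SEM, compared by one-way ANOVA.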

neutrophils in the liver = assay: Neutrophil recruitment to the liver; assay type: in vivo, mouse (LysM-eGFP); conditions: APAP-treated LysM-eGFP mice, time course
In short: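 LysM-eGFP mice were fasted and given oral APAP in warm saline. Neutrophils were counted in the liver by their GFP signal using confocal intravital microscopy over the injury time course. Extracellular DNA was visualised with i.v. Sytox green (2 µL of 5 mM). Groups had at least five mice, with experiments repeated at least twice. Data are mean ± SEM.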

[6] = system: myeloperoxidase (MPO) activity in liver; assay: MPO activity in liver lysates; assay type: in vivo, mouse; conditions: APAP-treated C57BL/6J mice
In short: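 MPO activity was measured in liver lysates as an estimate of neutrophil infiltration. C57BL/6J mice were fasted, then dosed with APAP in warm saline by oral gavage. Treatment arms received 100 µg peptide i.v. at 6, 12 and 18 h after overdose. Groups had at least five mice, and each experiment was run at least twice. Data are mean ± SEM, compared by t test or one-way ANOVA.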

Molecule: CC(=O)N[C@@H](CS)C(=O)O [N‐acetylcysteine]
- effect on APAP-induced liver injury and inflammation [1]: effective only if given soon after the APAP challenge or as a pretreatment

Molecule: hyaluronidase
- removal of MIG30 staining from liver by glycosidase [2]: Neither the DNA nor the MIG30 staining were significantly removed

Molecule: CXCL11: chemokine CXCL11
- binding to bacterial DNA (bacterial DNA): bind to bacterial DNA

Molecule: KKVLKVRKAQRSRQKKTT [control peptide]
- GAG binding [3]: poor GAG affinity

Molecule: CC(=O)Nc1ccc(O)cc1 [APAP, Acetaminophen]
- mortality (C57BL/6J mice): 40%
- liver damage (serum ALT levels) [4]: significant liver damage as early as 6 hours after APAP intoxication and up to 36 hours after the overdose
- hepatic necrosis (histopathology) (liver): extensive hepatic necrosis
- CXCL1 produced in the liver [5]: significant amounts
- CXCL2 produced in the liver [5]: significant amounts
- CXCL6 produced in the liver [5]: significant amounts
- TNF-α produced in the liver [5]: significant amounts
- neutrophil infiltration in the liver (neutrophils in the liver): profound neutrophil infiltration was observed between 12 and 36 hours after injury, which was maximal at the 24‐hour timepoint
- neutrophils in liver by MPO assay [6]: presence of neutrophils predominantly 24 hours after APAP treatment

Molecule: CXCL10: chemokine CXCL10
- binding to bacterial DNA (bacterial DNA): bind to bacterial DNA

B1: CXCL9: full-length chemokine CXCL9 (protein, UniProt Q07325 1-125, looked up)
chain: MKKSGVLFLLGIILLVLIGVQGTPVVRKGRCSCISTNQGTIHLQSLKDLKQFAPSPSCEKIEIIATLKNGVQTCLNPDSADVKELIKKWEKQVSQKKKQKNGKKHQKKKVLKVRKSQRSRQKKTT
modifications: full-length
- binding to bacterial DNA (bacterial DNA): bind to bacterial DNA

B2: heparinase: Heparinase III produced and provided by A. Kungl (protein, UniProt Q59289 25-659, looked up)
Heparin-sulfate lyase: QSSSITRKDFDHINLEYSGLEKVNKAVAAGNYDDAAKALLAYYREKSKAREPDFSNAEKPADIRQPIDKVTREMADKALVHQFQPHKGYGYFDYGKDINWQMWPVKDNEVRWQLHRVKWWQAMALVYHATGDEKYAREWVYQYSDWARKNPLGLSQDNDKFVWRPLEVSDRVQSLPPTFSLFVNSPAFTPAFLMEFLNSYHQQADYLSTHYAEQGNHRLFEAQRNLFAGVSFPEFKDSPRWRQTGISVLNTEIKKQVYADGMQFELSPIYHVAAIDIFLKAYGSAKRVNLEKEFPQSYVQTVENMIMALISISLPDYNTPMFGDSWITDKNFRMAQFASWARVFPANQAIKYFATDGKQGKAPNFLSKALSNAGFYTFRSGWDKNATVMVLKASPPGEFHAQPDNGTFELFIKGRNFTPDAGVFVYSGDEAIMKLRNWYRQTRIHSTLTLDNQNMVITKARQNKWETGNNLDVLTYTNPSYPNLDHQRSVLFINKKYFLVIDRAIGEATGNLGVHWQLKEDSNPVFDKTKNRVYTTYRDGNNLMIQSLNADRTSLNEEEGKVSYVYNKELKRPAFVFEKPKKNAGTQNFVSIVYPYDGQKAPEISIRENKGNDFEKGKLNLTLTINGKQQLVLVP
- removal of MIG30 staining from liver by glycosidase [2]: Neither the DNA nor the MIG30 staining were significantly removed
